Results published in publication PMC9393086 (Thrombosis and Haemostasis, 2022).

Tests used:
[1] = target: podoplanin–CLEC-2 interaction (Homo sapiens, UniProt Q9P126); assay: ALPHA screen podoplanin–CLEC-2 interaction assay; format: binding
In short: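 Biotinylated human podoplanin–rabbit Fc (50 nM) plus human CLEC-2 extracellular domain (Ser55–Pro229)–6xHis (250 nM), both expressed in HEK293T and purified, incubated with test compound (vehicle 0.1% v/v DMSO) 30 min at 4°C. Then 40 µg/mL streptavidin donor beads, 30 min at RT in the dark, then 40 µg/mL nickel acceptor beads, 60 min at RT in the dark. ALPHA signal read; false positives excluded by TruHits counter-screen; IC50 from concentration series.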

washed human platelets = assay: Light transmission platelet aggregation; format: cell-based; conditions: for effect on platelet aggregation induced by 10 µM katacine: pretreatment 5 min, PRT-060318 1 µM, PP2 20 µM
In short: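 Platelets came from citrated blood of healthy donors free of antiplatelet drugs for 14 days. They were washed from PRP with 0.2 µg/mL prostacyclin, resuspended in modified Tyrode's buffer pH 7.3 and rested 30 min at RT. Platelets (2 × 10^8/mL) were stirred at 1,200 rpm at 37°C and stimulated with test compound (1–30 µM). Pretreatment was 5 min at 37°C with PP2 20 µM, PRT-060318 1 µM, AYP1 10 µg/mL or 0.1% DMSO. Read-out was light transmission; three independent experiments, mean + SD.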

LAT Y200 = assay: Phospho-specific immunoblot of platelet lysates, LAT; format: cell-based, human; conditions: katacine 10 µM, rhodocytin 100 nM; 5 min; 9 µM eptifibatide
mouse washed platelets = assay: Mouse platelet aggregation; format: cell-based; conditions: katacine 10 µM; 2x10^8 platelets/mL
FcR γ-chain = FcR γ-chain phosphorylation, western blot of whole cell lysate; format: cell-based, human; conditions: katacine 10 µM, CRP 3 µg/mL
CLEC-2 = assay: Immunoprecipitation of CLEC-2 and 4G10 western blot; format: cell-based, human; conditions: katacine 10 µM, rhodocytin 100 nM
In short: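 Platelets (4 × 10^8/mL, 9 µM eptifibatide) were stimulated 5 min at 37°C, stirring at 1,200 rpm, with test compound, rhodocytin or vehicle. Lysis was in NP-40 buffer with protease inhibitors and orthovanadate, pH 7.5. Lysates were precleared on Sepharose, then incubated 30 min with 2 µg anti-CLEC-2 antibody AYP1 and captured for 60 min. Immunoprecipitates were blotted with 4G10; signal was expressed as fold over vehicle.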

Syk Y525/526 = assay: Phospho-specific immunoblot of platelet lysates, Syk; format: cell-based, human; conditions: katacine 10 µM, rhodocytin 100 nM; 5 min; 9 µM eptifibatide
mouse platelet lysates = assay: Protein tyrosine phosphorylation in mouse platelet lysates; format: cell-based; conditions: katacine 10 µM; 4x10^8 platelets/mL

Sequence of podoplanin–CLEC-2 interaction (Q9P126 55-229): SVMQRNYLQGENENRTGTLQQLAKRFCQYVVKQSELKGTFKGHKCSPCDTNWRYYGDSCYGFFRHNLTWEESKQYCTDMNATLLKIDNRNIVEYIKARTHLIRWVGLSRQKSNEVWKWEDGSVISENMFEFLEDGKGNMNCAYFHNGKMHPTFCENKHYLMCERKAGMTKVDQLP

With O=C(O)c1cc(O)c2c(c1)[C@H]([C@H]1c3cc(C(=O)O)cc(O)c3C(=O)c3c(O[C@@H]4O[C@H](CO)[C@@H](O)[C@H](O)[C@H]4O)cccc31)c1cccc(O[C@@H]3O[C@H](CO)[C@@H](O)[C@H](O)[C@H]3O)c1C2=O [sennoside A, Sennoside A] the IC50 [1] was 1300 nM, the “effect on platelet aggregation” value (washed human platelets; 10 and 30 µM, data not shown) was “no effect” and the “effect on the platelet aggregation response to rhodocytin” value (washed human platelets; 10 and 30 µM, rhodocytin 100 nM, data not shown) was “no effect”.

CC(C)(C)n1nc(-c2ccc(Cl)cc2)c2c(N)ncnc21 [PP2, reference compound] was tested, and the “effect on platelet aggregation induced by 10 µM katacine” value (washed human platelets) was “completely blocked”.

Cc1cccc(Nc2nc(N[C@@H]3CCCC[C@@H]3N)ncc2C(N)=O)c1 [PRT-060318, reference compound] was tested, and the “effect on platelet aggregation induced by 10 µM katacine” value (washed human platelets) was “completely blocked”.

Oc1cc(O)c2c(c1)O[C@H](c1cc(O)c(O)c(O)c1)[C@H](O)[C@H]2c1c(O)cc(O)c2c1O[C@H](c1cc(O)c(O)c(O)c1)[C@H](O)[C@H]2c1c(O)cc(O)c2c1O[C@H](c1cc(O)c(O)c(O)c1)[C@H](O)C2 [katacine, Katacine] was tested, and the “increase in phosphorylation of LAT Y200 relative to vehicle” value (LAT Y200) was 18.8 ± 5.9 fold, the IC50 [1] was 2700 nM and the “platelet aggregation in mouse platelets” value (mouse washed platelets) was “did not observe platelet aggregation”. For the same compound, the “phosphorylation of FcR γ-chain” value (FcR γ-chain) was “did not stimulate an increase”, the “increase in phosphorylation levels of CLEC-2 relative to vehicle” value (CLEC-2) was 6.6 ± 4.6 fold and the “increase in phosphorylation of Syk Y525/526 relative to vehicle” value (Syk Y525/526) was 4.5 ± 0.9 fold. The “platelet aggregation, concentration–response” value (washed human platelets; at 5 μM and below) was “no response”, the “platelet aggregation, concentration–response” value (washed human platelets; at 10 and 30 μM) was “maximal aggregation” and the platelet aggregation (washed human platelets; katacine 10 µM, washed platelets 2 × 10^8/mL) was 77.7 ± 9%. The “protein tyrosine phosphorylation in mouse platelets” value (mouse platelet lysates) was “did not observe”.
